Experimental data: ChEMBL document CHEMBL3734657, “Discovery of Novel Multifunctional Ligands with μ/δ Opioid Agonist/Neurokinin-1 (NK1) Antagonist Activities for the Treatment of Pain” (J Med Chem, 2015)
Active and inactive are the calls of the source. The calls are words filed in the database; no cut-off is given here.

Tests used:
Mu-type opioid receptor [1] = biological target: T1, Mu-type opioid receptor (Homo sapiens, UniProt P35372); assay: Binding affinity to mu opioid receptor (unknown origin)
[2] = biological target: Substance-P receptor (Cavia porcellus) (UniProt P30547); assay: Agonist activity at neurokinin-1 receptor in Hartley guniea pig isolated ileum/Longitudinal Muscle with Myenteric Plexus assessed as inhibition of electrically-stimulated muscle contraction at 30 nM; type: tissue-based
Mu-type opioid receptor [3] = biological target: T1, Mu-type opioid receptor; assay: Agonist activity at mu opioid receptor (unknown origin) expressed in HEK293 cells assessed as inhibition of forskolin-induced cAMP accumulation by bioluminescent assay; type: functional, cell-based
[4] = biological target: T2, Delta-type opioid receptor (Homo sapiens, UniProt P41143); assay: Agonist activity at delta receptor (unknown origin) expressed in HEK293 cells assessed as inhibition of forskolin-induced cAMP accumulation by bioluminescent assay; type: functional, cell-based
[5] = Metabolic stability in rat plasma assessed as compound remaining at 50 ug/ml […] by RP-HPLC assay; type: ADME, cell-free; details: read-out: Stability
Rattus norvegicus = organism: Rattus norvegicus; assay: Neurotoxicity in Sprague-Dawley rat assessed as motor impairment at 10 ug/5 ul, it by rotarod test; type: toxicity, organism-based; details: in vivo, icv_or_intrathecal
How it was run: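 Intrathecal catheterized Sprague–Dawley rats given 10 μg in 5 μL; motor function assessed by rotarod.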

Substance-P receptor = Substance-P receptor (Rattus norvegicus, UniProt P14600); assay: Displacement of [3H]SP from rat neurokinin-1 receptor expressed in CHO cells incubated for 20 mins by liquid scintillation counting; type: cell-based
How it was run: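 CHO membranes with human or rat NK1: six compound concentrations in duplicate with 20 μg membrane and 0.5 nM [3H]SP in 50 mM Tris pH 7.4, 5 mM MgCl2 plus peptidase inhibitors; 25 °C, 20 min. Nonspecific binding with 10 μM SP. GF/B filtration (PEI-soaked), scintillation counting.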

[6] = biological target: T2, Delta-type opioid receptor; assay: Binding affinity to delta opioid receptor (unknown origin)
Homo sapiens [7] = organism: Homo sapiens; assay: Selectivity ratio of Ki for mu opioid receptor (unknown origin) to Ki for delta opioid receptor (unknown origin)
[8] = biological target: Substance-P receptor (Cavia porcellus) (UniProt P30547); assay: Agonist activity at neurokinin-1 receptor in Hartley guniea pig isolated ileum/Longitudinal Muscle with Myenteric Plexus assessed as inhibition of electrically-stimulated muscle contraction at 300 nM; type: tissue-based
[9] = Selectivity ratio of IC50 for mu opioid receptor in Hartley guniea pig isolated ileum to IC50 for delta opioid receptor in ICR mouse isolated vas deferens; type: tissue-based
[10] = Half-life in rat plasma at 50 ug/ml by RP-HPLC assay; type: ADME, cell-free
How it was run: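 50 mg/mL DMSO stock diluted 1000-fold into rat plasma (final 50 μg/mL), 37 °C. Aliquots at 0.5–8 h quenched with acetonitrile, centrifuged; parent remaining by RP-HPLC C18. Two independent runs, each in duplicate; half-life from mean of the two.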

[11] = biological target: Delta-type opioid receptor (Mus musculus, UniProt P32300); assay: Agonist activity at delta opioid receptor in ICR mouse isolated vas deferens assessed as inhibition of electrically-stimulated muscle contraction; type: tissue-based
[12] = biological target: Substance-P receptor (Cavia porcellus) (UniProt P30547); assay: Antagonist activity at neurokinin-1 receptor in Hartley guniea pig isolated ileum/Longitudinal Muscle with Myenteric Plexus assessed as inhibition of electrically-stimulated muscle contraction; type: tissue-based
[13] = biological target: Substance-P receptor (Homo sapiens) (UniProt P25103); assay: Antagonist activity at neurokinin-1 receptor (unknown origin) expressed in CHO cells assessed as inhibition of substance-P induced calcium flux by bioluminescent assay; type: functional, cell-based
[14] = biological target: Substance-P receptor (Cavia porcellus) (UniProt P30547); assay: Agonist activity at neurokinin-1 receptor in Hartley guniea pig isolated ileum/Longitudinal Muscle with Myenteric Plexus assessed as inhibition of electrically-stimulated muscle contraction at 100 nM; type: tissue-based
Homo sapiens [15] = organism: Homo sapiens; assay: Selectivity ratio of IC50 for mu opioid receptor (unknown origin) to IC50 for delta opioid receptor (unknown origin)
[16] = biological target: Substance-P receptor (Cavia porcellus) (UniProt P30547); assay: Agonist activity at neurokinin-1 receptor in Hartley guniea pig isolated ileum assessed as inhibition of electrically-stimulated muscle contraction at 1 uM; type: tissue-based; parameters: scale not given: the % may be the effect or the level left
Mu-type opioid receptor [17] = biological target: Mu-type opioid receptor (Cavia porcellus, UniProt P97266); assay: Agonist activity at mu opioid receptor in Hartley guniea pig isolated ileum assessed as inhibition of electrically-stimulated muscle contraction; type: tissue-based
Chain of Mu-type opioid receptor (Cavia porcellus, UniProt P97266) (P97266 whole entry): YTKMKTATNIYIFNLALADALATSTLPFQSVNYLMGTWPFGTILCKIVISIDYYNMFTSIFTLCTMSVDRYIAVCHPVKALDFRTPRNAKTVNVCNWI

Chain of Substance-P receptor (Cavia porcellus) (P30547 whole entry): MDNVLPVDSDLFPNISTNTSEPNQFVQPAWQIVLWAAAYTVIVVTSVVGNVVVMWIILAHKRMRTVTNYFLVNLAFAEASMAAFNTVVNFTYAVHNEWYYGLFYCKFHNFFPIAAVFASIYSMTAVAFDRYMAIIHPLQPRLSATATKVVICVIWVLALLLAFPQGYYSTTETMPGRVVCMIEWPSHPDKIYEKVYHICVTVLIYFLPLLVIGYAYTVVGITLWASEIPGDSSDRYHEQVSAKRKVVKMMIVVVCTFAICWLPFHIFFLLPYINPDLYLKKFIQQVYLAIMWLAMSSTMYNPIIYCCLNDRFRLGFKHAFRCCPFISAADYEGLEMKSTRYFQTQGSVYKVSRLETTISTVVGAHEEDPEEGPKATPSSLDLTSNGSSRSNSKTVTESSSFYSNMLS
T1 sequence (P35372 whole entry): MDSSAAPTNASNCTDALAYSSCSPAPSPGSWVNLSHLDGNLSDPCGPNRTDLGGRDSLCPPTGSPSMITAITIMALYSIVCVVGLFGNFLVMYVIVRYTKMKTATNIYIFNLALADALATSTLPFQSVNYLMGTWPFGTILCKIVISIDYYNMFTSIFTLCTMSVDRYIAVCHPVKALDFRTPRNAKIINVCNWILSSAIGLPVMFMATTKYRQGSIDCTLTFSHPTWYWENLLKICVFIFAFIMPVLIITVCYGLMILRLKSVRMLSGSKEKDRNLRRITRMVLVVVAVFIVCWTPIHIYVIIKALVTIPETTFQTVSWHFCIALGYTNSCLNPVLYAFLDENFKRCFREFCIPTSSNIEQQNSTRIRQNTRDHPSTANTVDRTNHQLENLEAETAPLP
T2 sequence (P41143 whole entry): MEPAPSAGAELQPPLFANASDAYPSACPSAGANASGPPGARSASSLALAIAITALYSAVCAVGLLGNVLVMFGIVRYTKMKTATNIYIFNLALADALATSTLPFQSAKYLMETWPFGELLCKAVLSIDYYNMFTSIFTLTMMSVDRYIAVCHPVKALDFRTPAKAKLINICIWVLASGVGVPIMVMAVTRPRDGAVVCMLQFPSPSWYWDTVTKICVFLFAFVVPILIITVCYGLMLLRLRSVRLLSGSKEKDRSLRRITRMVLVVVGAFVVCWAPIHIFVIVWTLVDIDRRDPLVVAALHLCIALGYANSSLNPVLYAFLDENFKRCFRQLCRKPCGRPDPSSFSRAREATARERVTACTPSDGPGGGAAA
Chain of Substance-P receptor (P14600 whole entry): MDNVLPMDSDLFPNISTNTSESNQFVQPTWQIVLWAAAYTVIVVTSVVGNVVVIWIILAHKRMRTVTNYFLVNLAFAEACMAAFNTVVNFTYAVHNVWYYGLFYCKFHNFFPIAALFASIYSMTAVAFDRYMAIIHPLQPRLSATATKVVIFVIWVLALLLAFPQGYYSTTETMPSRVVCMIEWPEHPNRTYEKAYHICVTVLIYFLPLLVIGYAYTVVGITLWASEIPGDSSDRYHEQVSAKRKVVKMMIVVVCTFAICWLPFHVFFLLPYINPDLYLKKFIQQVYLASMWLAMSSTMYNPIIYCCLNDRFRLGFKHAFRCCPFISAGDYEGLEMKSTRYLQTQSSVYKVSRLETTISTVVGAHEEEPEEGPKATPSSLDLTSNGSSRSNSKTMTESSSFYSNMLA
Chain of Delta-type opioid receptor (Mus musculus, UniProt P32300) (P32300 whole entry): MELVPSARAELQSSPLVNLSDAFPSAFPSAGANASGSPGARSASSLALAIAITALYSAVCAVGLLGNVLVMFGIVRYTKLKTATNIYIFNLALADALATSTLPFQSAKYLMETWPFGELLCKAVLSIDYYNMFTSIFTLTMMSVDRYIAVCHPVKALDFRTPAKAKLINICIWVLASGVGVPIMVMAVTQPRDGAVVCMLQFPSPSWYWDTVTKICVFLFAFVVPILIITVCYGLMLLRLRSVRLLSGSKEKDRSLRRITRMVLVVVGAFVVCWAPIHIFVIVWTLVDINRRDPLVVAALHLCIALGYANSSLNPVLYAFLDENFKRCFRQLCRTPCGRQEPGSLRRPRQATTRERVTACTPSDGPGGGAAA
Chain of Substance-P receptor (Homo sapiens) (P25103 whole entry): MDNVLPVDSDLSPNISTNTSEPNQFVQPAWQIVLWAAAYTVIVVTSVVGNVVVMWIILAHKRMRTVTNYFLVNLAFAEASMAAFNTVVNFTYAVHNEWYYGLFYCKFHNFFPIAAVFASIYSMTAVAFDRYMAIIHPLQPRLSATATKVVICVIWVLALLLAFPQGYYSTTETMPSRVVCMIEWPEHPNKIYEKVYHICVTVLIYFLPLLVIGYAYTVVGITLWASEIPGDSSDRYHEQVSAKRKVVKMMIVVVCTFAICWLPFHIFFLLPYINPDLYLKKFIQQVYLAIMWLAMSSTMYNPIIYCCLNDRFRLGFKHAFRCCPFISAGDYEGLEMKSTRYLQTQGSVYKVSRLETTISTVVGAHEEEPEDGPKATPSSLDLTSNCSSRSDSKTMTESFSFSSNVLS

For `Cc1cc(O)cc(C)c1C[C@H](N)C(=O)N[C@H](C)C(=O)NCC(=O)N(C)[C@@H](Cc1ccc(F)cc1)C(=O)N1CCC[C@H]1C(=O)N[C@@H](CC(C)C)C(=O)N[C@@H](Cc1c[nH]c2ccccc12)C(=O)NCc1cc(C(F)(F)F)cc(C(F)(F)F)c1`, which IC50 (Mu-type opioid receptor [1]) is on record?
The IC50 was 2.82 nM.

Which Activity [2] does the source give for `CC(C)C[C@H](NC(=O)[C@@H]1CCCN1C(=O)[C@H](Cc1ccc(F)cc1)NC(=O)CNC(=O)[C@H](C)NC(=O)[C@@H](N)Cc1ccc(O)cc1)C(=O)N[C@@H](Cc1c[nH]c2ccccc12)C(=O)NCc1cc(C(F)(F)F)cc(C(F)(F)F)c1` here?
The Activity was “inactive”.

Which results are given for `Cc1cc(O)cc(C)c1C[C@H](N)C(=O)N[C@H](C)C(=O)NCC(=O)N(C)[C@@H](Cc1ccccc1)C(=O)N1CCC[C@H]1C(=O)N[C@@H](CC(C)C)C(=O)N[C@@H](Cc1c[nH]c2ccccc12)C(=O)NCc1cc(C(F)(F)F)cc(C(F)(F)F)c1`?
IC50 (Mu-type opioid receptor [3]): 39 nM; IC50 (Mu-type opioid receptor [1]): 1.66 nM; IC50 [4]: 30 nM; remaining at 50 ug/ml [5]: 100%; Activity (Rattus norvegicus): Toxic

With `CC(C)C[C@H](NC(=O)[C@@H]1CCCN1C(=O)[C@H](Cc1ccc(F)cc1)NC(=O)CNC(=O)[C@@H](C)NC(=O)[C@@H](N)Cc1ccc(O)cc1)C(=O)N[C@@H](Cc1c[nH]c2ccccc12)C(=O)NCc1cc(C(F)(F)F)cc(C(F)(F)F)c1` as the molecule, how does the IC50 (Mu-type opioid receptor [1]) read?
The IC50 was 8.32 nM.

And the Ki (Substance-P receptor)?
The Ki was 34 nM.

And the IC50 [6]?
Its IC50 is 15.5 nM.

What about the Ki [6] of the same molecule?
The Ki was 7 nM.

What about the remaining at 50 ug/ml [5] of the same molecule?
The remaining at 50 ug/ml was 100%.

For `Cc1cc(O)cc(C)c1C[C@H](N)C(=O)N[C@@H](C)C(=O)NCC(=O)N[C@@H](Cc1ccc(Cl)cc1)C(=O)N1CCC[C@H]1C(=O)N[C@@H](CC(C)C)C(=O)N[C@@H](Cc1c[nH]c2ccccc12)C(=O)NCc1cc(C(F)(F)F)cc(C(F)(F)F)c1`, which Ratio Ki (Homo sapiens [7]) is on record?
Its Ratio Ki is 1.

And the Activity [8]?
Its Activity is “inactive”.

What about the Ratio IC50 [9] of the same molecule?
The Ratio IC50 was 7.

What does the source list for `Cc1cc(O)cc(C)c1C[C@H](N)C(=O)N[C@@H](C)C(=O)NCC(=O)N[C@@H](Cc1ccc(F)cc1)C(=O)N1CCC[C@H]1C(=O)N[C@@H](CC(C)C)C(=O)N[C@@H](Cc1c[nH]c2ccccc12)C(=O)NCc1cc(C(F)(F)F)cc(C(F)(F)F)c1`?
Ratio Ki (Homo sapiens [7]): 1; Activity [2]: inactive

Which IC50 (Mu-type opioid receptor [3]) does the source give for `Cc1cc(O)cc(C)c1C[C@H](N)C(=O)N[C@H](C)C(=O)NCC(=O)N[C@@H](Cc1ccc(F)cc1)C(=O)N1CCC[C@H]1C(=O)N[C@@H](CC(C)C)C(=O)N[C@@H](Cc1c[nH]c2ccccc12)C(=O)NCc1cc(C(F)(F)F)cc(C(F)(F)F)c1` here?
The IC50 was 59 nM.

What about the IC50 (Mu-type opioid receptor [1]) of the same molecule?
The IC50 was 1.91 nM.

What about the half-life at 50 ug/ml [10] of the same molecule?
Its half-life at 50 ug/ml is over 12 h.

And the IC50 [4]?
The IC50 was 21 nM.

And the IC50 [6]?
Its IC50 is 66.1 nM.

And the remaining at 50 ug/ml [5]?
Its remaining at 50 ug/ml is 100%.

What about the IC50 [11] of the same molecule?
The IC50 was 2 nM.

Which IC50 (Mu-type opioid receptor [1]) does the source give for `Cc1cc(O)cc(C)c1C[C@H](N)C(=O)N[C@H](C)C(=O)NCC(=O)N[C@@H](Cc1ccc(I)cc1)C(=O)N1CCC[C@H]1C(=O)N[C@@H](CC(C)C)C(=O)N[C@@H](Cc1c[nH]c2ccccc12)C(=O)NCc1cc(C(F)(F)F)cc(C(F)(F)F)c1` here?
The IC50 was 13.2 nM.

What does the source list for `CC(C)C[C@H](NC(=O)[C@@H]1CCCN1C(=O)[C@H](Cc1ccccc1)NC(=O)CNC(=O)[C@@H](C)NC(=O)[C@@H](N)Cc1ccc(O)cc1)C(=O)N[C@@H](Cc1c[nH]c2ccccc12)C(=O)NCc1cc(C(F)(F)F)cc(C(F)(F)F)c1`?
IC50 (Mu-type opioid receptor [1]): 20 nM; Ki (Mu-type opioid receptor [1]): 9.5 nM

For `Cc1cc(O)cc(C)c1C[C@H](N)C(=O)N[C@@H](C)C(=O)NCC(=O)N(C)[C@@H](Cc1ccccc1)C(=O)N1CCC[C@H]1C(=O)N[C@@H](CC(C)C)C(=O)N[C@@H](Cc1c[nH]c2ccccc12)C(=O)NCc1cc(C(F)(F)F)cc(C(F)(F)F)c1`, which Activity [2] is on record?
The Activity was “inactive”.

For `Cc1cc(O)cc(C)c1C[C@H](N)C(=O)N[C@@H](C)C(=O)NCC(=O)N[C@@H](Cc1ccccc1)C(=O)N1CCC[C@H]1C(=O)N[C@@H](CC(C)C)C(=O)N[C@@H](Cc1c[nH]c2ccccc12)C(=O)NCc1cc(C(F)(F)F)cc(C(F)(F)F)c1`, which Ke [12] is on record?
The Ke was 25 nM.

What about the Ke [13] of the same molecule?
Its Ke is 11 nM.

And the Ratio Ki (Homo sapiens [7])?
The Ratio Ki was 3.

What about the Ratio IC50 [9] of the same molecule?
Its Ratio IC50 is 26.

And the Activity [14]?
Its Activity is “inactive”.

And the Ratio IC50 (Homo sapiens [15])?
The Ratio IC50 was 6.

With `Cc1cc(O)cc(C)c1C[C@H](N)C(=O)N[C@@H](C)C(=O)NCC(=O)N[C@@H](Cc1ccc(Br)cc1)C(=O)N1CCC[C@H]1C(=O)N[C@@H](CC(C)C)C(=O)N[C@@H](Cc1c[nH]c2ccccc12)C(=O)NCc1cc(C(F)(F)F)cc(C(F)(F)F)c1` as the molecule, how does the Activity [14] read?
Its Activity is “inactive”.

With `Cc1cc(O)cc(C)c1C[C@H](N)C(=O)N[C@@H](C)C(=O)NCC(=O)N(C)[C@@H](Cc1ccc(F)cc1)C(=O)N1CCC[C@H]1C(=O)N[C@@H](CC(C)C)C(=O)N[C@@H](Cc1c[nH]c2ccccc12)C(=O)NCc1cc(C(F)(F)F)cc(C(F)(F)F)c1` as the molecule, how does the Activity [2] read?
The Activity was “inactive”.

What does the source list for `Cc1cc(O)cc(C)c1C[C@H](N)C(=O)N[C@@H](C)C(=O)NCC(=O)N[C@@H](Cc1ccc(I)cc1)C(=O)N1CCC[C@H]1C(=O)N[C@@H](CC(C)C)C(=O)N[C@@H](Cc1c[nH]c2ccccc12)C(=O)NCc1cc(C(F)(F)F)cc(C(F)(F)F)c1`?
Activity [16]: 41%; Activity [8]: inactive

For `Cc1cc(O)cc(C)c1C[C@H](N)C(=O)N[C@H](C)C(=O)NCC(=O)N[C@@H](Cc1ccc(Cl)cc1)C(=O)N1CCC[C@H]1C(=O)N[C@@H](CC(C)C)C(=O)N[C@@H](Cc1c[nH]c2ccccc12)C(=O)NCc1cc(C(F)(F)F)cc(C(F)(F)F)c1`, which IC50 (Mu-type opioid receptor [1]) is on record?
Its IC50 is 4.68 nM.

Which IC50 (Mu-type opioid receptor [3]; hek293) does the source give for `Cc1cc(O)cc(C)c1C[C@H](N)C(=O)N[C@H](C)C(=O)NCC(=O)N[C@@H](Cc1ccccc1)C(=O)N1CCC[C@H]1C(=O)N[C@@H](CC(C)C)C(=O)N[C@@H](Cc1c[nH]c2ccccc12)C(=O)NCc1cc(C(F)(F)F)cc(C(F)(F)F)c1` here?
Its IC50 is 46 nM.

What about the IC50 (Mu-type opioid receptor [1]) of the same molecule?
Its IC50 is 2.34 nM.

And the Ki (Mu-type opioid receptor [1])?
Its Ki is 3 nM.

What about the Ki (Substance-P receptor; cho) of the same molecule?
The Ki was 27 nM.

What about the IC50 ([4]; hek293) of the same molecule?
Its IC50 is 7.2 nM.

What about the IC50 (Mu-type opioid receptor [17]) of the same molecule?
The IC50 was 81 nM.

Which IC50 (Mu-type opioid receptor [1]) does the source give for `Cc1cc(O)cc(C)c1C[C@H](N)C(=O)N[C@H](C)C(=O)NCC(=O)N[C@@H](Cc1ccc(Br)cc1)C(=O)N1CCC[C@H]1C(=O)N[C@@H](CC(C)C)C(=O)N[C@@H](Cc1c[nH]c2ccccc12)C(=O)NCc1cc(C(F)(F)F)cc(C(F)(F)F)c1` here?
Its IC50 is 11 nM.

Which results are given for `CC(C)C[C@H](NC(=O)[C@@H]1CCCN1C(=O)[C@H](Cc1ccccc1)N(C)C(=O)CNC(=O)[C@H](C)NC(=O)[C@@H](N)Cc1ccc(O)cc1)C(=O)N[C@@H](Cc1c[nH]c2ccccc12)C(=O)NCc1cc(C(F)(F)F)cc(C(F)(F)F)c1`?
Ratio IC50 [9]: 2; Activity [14]: inactive

For `CC(C)C[C@H](NC(=O)[C@@H]1CCCN1C(=O)[C@H](Cc1ccccc1)N(C)C(=O)CNC(=O)[C@@H](C)NC(=O)[C@@H](N)Cc1ccc(O)cc1)C(=O)N[C@@H](Cc1c[nH]c2ccccc12)C(=O)NCc1cc(C(F)(F)F)cc(C(F)(F)F)c1`, which IC50 (Mu-type opioid receptor [1]) is on record?
Its IC50 is 89.1 nM.
